Laboratory results reported in ChEMBL document CHEMBL1140315, “Design and synthesis of the first generation of novel potent, selective, and in vivo active (benzothiazol-2-yl)acetonitrile inhibitors of the c-Jun N-terminal kinase” (J Med Chem, 2005).
Each block holds one compound with its values, some of them ahead of it.

Tests used:
[1] = biological target: Mitogen-activated protein kinase 10 (Rattus norvegicus, UniProt P49187); assay: Inhibition of rat c-Jun N-terminal kinase 3
Jurkat = assay: Ability to inhibit IL-2 production induced with phorbol-12, myristate-13 acetate and ionomycin in Jurkat T cell at the concentration of 10 uM; assay type: functional; conditions: Homo sapiens
In short: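 Jurkat human T cell leukemia cells in RPMI 1640 with 10% heat-inactivated FCS, plated at 2 × 10⁵ cells/well. Compounds added in 0.1% DMSO and preincubated 30 min at 37 °C. Cells then stimulated with PMA + ionomycin (0.1 and 1 µM final) for 24 h at 37 °C. IL-2 in the supernatant measured by sandwich ELISA against a recombinant human IL-2 standard.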

[2] = biological target: Rho-associated protein kinase 2 (Homo sapiens, UniProt O75116); assay: Inhibition of protein kinase ROCK2; Range is 5-10
[3] = biological target: RAC-alpha serine/threonine-protein kinase (Homo sapiens, UniProt P31749); assay: Inhibition of AKT kinase
[4] = biological target: Dual specificity mitogen-activated protein kinase kinase 6 (Homo sapiens, UniProt P52564); assay: Inhibition of Mitogen activated protein kinase 6; Range is 5-10
Sequence of Dual specificity mitogen-activated protein kinase kinase 6 (P52564 whole entry): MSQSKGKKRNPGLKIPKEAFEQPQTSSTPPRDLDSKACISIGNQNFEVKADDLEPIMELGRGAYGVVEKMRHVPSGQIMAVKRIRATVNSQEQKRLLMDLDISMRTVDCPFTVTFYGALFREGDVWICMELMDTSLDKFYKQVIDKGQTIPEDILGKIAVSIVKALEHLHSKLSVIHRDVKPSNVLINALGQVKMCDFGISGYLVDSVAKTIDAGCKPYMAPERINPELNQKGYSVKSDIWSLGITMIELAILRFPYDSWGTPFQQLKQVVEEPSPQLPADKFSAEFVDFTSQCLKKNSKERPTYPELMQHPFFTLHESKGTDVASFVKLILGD

[5] = biological target: RAF proto-oncogene serine/threonine-protein kinase (Homo sapiens, UniProt P04049); assay: Inhibition of RAF proto-oncogene serine/threonine protein kinase
[6] = biological target: Dual specificity mitogen-activated protein kinase kinase 4 (Homo sapiens, UniProt P45985); assay: Inhibition of Mitogen activated protein kinase kinase 4
[7] = biological target: MAP kinase-activated protein kinase 5 (Homo sapiens, UniProt Q8IW41); assay: Inhibition of protein kinase PRAK
[8] = biological target: Dual specificity mitogen-activated protein kinase kinase 7 (Homo sapiens, UniProt O14733); assay: Inhibition of mitogen activated protein kinase kinase 7 beta
Sequence of Dual specificity mitogen-activated protein kinase kinase 7 (O14733 whole entry): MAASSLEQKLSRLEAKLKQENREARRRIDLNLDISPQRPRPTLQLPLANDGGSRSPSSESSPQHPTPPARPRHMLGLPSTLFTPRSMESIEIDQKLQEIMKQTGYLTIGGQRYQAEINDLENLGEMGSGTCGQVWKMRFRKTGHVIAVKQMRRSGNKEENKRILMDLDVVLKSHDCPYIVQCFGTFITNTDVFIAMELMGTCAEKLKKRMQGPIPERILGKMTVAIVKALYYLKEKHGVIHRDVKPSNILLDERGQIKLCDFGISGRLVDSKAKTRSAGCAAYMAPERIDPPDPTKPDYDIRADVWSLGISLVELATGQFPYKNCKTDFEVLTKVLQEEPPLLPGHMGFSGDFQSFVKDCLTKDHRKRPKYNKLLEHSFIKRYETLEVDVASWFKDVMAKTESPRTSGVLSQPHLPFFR

[9] = Inhibition of p56 lck tyrosine kinase
[10] = biological target: Proto-oncogene tyrosine-protein kinase Src (Homo sapiens, UniProt P12931); assay: Inhibition of c-SRC tyrosine kinase
Mus musculus = assay: Dose administered orally to decrease TNF alpha plasma level in mice; assay type: functional; conditions: po
In short: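 Groups of six mice. LPS endotoxin (O111:B4, 0.3 mg/kg) given i.p. 15 min later. Plasma TNF-α measured by ELISA in heparinized blood collected by decapitation. Data given as mean ± SEM, analysed by one-way ANOVA with Dunnett's t-test.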

[11] = biological target: Ribosomal protein S6 kinase (P70S6K) (Homo sapiens, UniProt P23443+Q9UBS0); assay: Inhibition of p70S6K; assay type: protein-complex assay
[12] = biological target: MAP kinase-activated protein kinase 2 (Homo sapiens, UniProt P49137); assay: Inhibition of MAP kinase-activated protein kinase 2
[13] = biological target: Cyclin-dependent kinase 2/cyclin A (Homo sapiens, UniProt P24941); assay: Inhibition of CDK2/cyclin A; assay type: protein-complex assay
[14] = biological target: Tyrosine-protein kinase Blk (Homo sapiens, UniProt P51451); assay: Inhibition of BLK; Range is 5-10
Sequence of Tyrosine-protein kinase Blk (P51451 whole entry): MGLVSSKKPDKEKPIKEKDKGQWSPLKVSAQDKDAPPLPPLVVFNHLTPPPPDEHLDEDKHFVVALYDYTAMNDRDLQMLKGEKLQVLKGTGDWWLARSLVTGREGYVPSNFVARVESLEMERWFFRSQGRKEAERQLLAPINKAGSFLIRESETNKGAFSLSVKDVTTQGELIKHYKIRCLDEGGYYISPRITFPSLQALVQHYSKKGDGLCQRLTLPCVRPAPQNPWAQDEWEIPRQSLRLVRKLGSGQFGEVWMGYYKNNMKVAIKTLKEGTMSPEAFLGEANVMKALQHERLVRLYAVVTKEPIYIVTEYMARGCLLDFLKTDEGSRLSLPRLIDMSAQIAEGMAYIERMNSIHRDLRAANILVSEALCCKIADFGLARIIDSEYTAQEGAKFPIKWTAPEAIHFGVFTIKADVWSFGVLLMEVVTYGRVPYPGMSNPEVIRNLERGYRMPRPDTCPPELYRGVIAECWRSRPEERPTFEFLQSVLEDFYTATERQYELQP

[15] = Inhibition of PI3k-gamma
[16] = Oral bioavailability in rat; assay type: ADME, organism-based; conditions: in vivo, read-out: Bioavailabiility
[17] = biological target: Inhibitor of nuclear factor kappa-B kinase subunit beta (Homo sapiens, UniProt O14920); assay: Inhibition of IKKB kinase
[18] = biological target: Serine/threonine-protein kinase Chk1 (Homo sapiens, UniProt O14757); assay: Inhibition of CHK1 kinase
[19] = biological target: Mitogen-activated protein kinase 9 (Homo sapiens, UniProt P45984); assay: Inhibitory concentration against c-Jun N-Terminal kinase 2
[20] = biological target: Mitogen-activated protein kinase 14 (Homo sapiens, UniProt Q16539); assay: Inhibition of MAP kinase p38 alpha
Sequence of Mitogen-activated protein kinase 14 (Q16539 whole entry): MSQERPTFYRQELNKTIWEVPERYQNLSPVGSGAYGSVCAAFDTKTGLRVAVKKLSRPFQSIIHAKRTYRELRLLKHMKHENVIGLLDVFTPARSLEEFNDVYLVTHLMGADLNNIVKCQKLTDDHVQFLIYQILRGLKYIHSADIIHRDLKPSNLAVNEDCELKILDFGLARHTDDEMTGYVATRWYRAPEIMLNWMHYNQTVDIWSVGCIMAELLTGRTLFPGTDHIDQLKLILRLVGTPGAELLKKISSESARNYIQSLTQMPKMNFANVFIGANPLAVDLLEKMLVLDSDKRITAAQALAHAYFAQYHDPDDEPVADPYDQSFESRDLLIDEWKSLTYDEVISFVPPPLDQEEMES

[21] = biological target: Dual specificity mitogen-activated protein kinase kinase 1 (Homo sapiens, UniProt Q02750); assay: Inhibition of mitogen activated protein kinase kinase 1 (MEK1)
[22] = biological target: Mitogen-activated protein kinase 8 (Homo sapiens, UniProt P45983); assay: Inhibition of c-Jun N-Terminal kinase 1
Sequence of Mitogen-activated protein kinase 8 (P45983 whole entry): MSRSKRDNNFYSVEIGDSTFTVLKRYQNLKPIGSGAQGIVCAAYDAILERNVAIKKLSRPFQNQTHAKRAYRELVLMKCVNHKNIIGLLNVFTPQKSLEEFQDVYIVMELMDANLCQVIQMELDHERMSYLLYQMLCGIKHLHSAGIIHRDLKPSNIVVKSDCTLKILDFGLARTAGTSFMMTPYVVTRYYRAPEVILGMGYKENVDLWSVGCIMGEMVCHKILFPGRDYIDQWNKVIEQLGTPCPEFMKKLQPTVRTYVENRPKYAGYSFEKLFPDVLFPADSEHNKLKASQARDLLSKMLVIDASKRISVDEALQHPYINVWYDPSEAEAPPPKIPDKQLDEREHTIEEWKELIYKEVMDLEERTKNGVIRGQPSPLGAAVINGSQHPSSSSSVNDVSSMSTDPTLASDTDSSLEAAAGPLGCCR

[23] = biological target: Protein kinase C alpha type (Homo sapiens, UniProt P17252); assay: Inhibition of protein kinase C alpha
[24] = biological target: Mitogen-activated protein kinase 3 (Homo sapiens, UniProt P27361); assay: Inhibition of ERK1 kinase
[25] = biological target: Ribosomal protein S6 kinase alpha-5 (Homo sapiens, UniProt O75582); assay: Inhibition of MSK-1 kinase; Range is 5-10
Sequence of Ribosomal protein S6 kinase alpha-5 (O75582 whole entry): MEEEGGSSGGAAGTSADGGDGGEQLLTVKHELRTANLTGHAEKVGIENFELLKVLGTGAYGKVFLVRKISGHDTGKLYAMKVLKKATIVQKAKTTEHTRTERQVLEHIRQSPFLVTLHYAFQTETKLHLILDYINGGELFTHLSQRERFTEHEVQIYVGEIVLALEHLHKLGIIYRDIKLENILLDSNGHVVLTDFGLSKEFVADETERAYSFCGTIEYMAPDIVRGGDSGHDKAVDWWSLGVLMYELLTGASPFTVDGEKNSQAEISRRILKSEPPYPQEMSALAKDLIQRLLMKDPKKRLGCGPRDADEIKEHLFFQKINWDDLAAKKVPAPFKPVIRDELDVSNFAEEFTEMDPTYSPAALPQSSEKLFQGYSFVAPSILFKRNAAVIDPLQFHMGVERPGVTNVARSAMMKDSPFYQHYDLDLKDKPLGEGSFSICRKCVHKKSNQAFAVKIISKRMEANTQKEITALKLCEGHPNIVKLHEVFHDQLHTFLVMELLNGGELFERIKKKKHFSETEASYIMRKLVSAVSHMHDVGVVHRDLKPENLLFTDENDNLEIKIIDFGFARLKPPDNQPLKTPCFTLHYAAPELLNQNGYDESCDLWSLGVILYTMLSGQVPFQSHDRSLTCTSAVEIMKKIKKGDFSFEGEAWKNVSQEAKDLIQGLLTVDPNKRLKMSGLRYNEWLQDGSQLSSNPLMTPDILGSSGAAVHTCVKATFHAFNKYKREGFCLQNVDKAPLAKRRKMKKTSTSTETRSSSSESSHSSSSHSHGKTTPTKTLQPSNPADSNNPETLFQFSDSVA

[26] = biological target: Serine/threonine-protein kinase Sgk1 (Homo sapiens, UniProt O00141); assay: Inhibition of SGK; Range is 5-10
Sequence of Serine/threonine-protein kinase Sgk1 (O00141 whole entry): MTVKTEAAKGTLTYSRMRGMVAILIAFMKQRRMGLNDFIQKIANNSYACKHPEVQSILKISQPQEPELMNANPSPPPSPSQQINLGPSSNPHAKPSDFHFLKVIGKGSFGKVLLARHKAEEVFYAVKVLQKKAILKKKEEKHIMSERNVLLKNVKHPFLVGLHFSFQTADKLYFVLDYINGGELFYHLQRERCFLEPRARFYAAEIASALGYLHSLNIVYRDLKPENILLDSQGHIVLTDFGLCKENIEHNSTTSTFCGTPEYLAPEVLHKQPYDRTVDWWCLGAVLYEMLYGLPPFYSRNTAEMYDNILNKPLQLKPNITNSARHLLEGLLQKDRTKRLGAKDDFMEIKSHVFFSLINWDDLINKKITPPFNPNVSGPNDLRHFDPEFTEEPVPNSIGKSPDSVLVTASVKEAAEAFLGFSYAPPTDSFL

[27] = biological target: 3-phosphoinositide-dependent protein kinase 1 (Homo sapiens, UniProt O15530); assay: Inhibitory concentration against PDK 1
Sequence of 3-phosphoinositide-dependent protein kinase 1 (O15530 whole entry): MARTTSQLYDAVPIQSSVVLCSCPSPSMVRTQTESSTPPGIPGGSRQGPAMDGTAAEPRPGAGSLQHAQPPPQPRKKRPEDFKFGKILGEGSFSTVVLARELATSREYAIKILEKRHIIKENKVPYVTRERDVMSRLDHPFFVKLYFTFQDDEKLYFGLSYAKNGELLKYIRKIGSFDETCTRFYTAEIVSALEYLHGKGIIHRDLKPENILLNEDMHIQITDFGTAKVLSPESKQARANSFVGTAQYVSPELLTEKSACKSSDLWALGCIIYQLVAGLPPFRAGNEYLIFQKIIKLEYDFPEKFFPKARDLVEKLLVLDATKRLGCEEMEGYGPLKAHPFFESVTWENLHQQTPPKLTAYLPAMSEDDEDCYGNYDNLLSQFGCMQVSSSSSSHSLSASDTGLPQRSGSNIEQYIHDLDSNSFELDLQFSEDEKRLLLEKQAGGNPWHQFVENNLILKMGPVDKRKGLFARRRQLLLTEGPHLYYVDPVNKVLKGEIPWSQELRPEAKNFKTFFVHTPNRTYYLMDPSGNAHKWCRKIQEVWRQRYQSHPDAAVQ

Sequence of Mitogen-activated protein kinase 10 (P49187 whole entry): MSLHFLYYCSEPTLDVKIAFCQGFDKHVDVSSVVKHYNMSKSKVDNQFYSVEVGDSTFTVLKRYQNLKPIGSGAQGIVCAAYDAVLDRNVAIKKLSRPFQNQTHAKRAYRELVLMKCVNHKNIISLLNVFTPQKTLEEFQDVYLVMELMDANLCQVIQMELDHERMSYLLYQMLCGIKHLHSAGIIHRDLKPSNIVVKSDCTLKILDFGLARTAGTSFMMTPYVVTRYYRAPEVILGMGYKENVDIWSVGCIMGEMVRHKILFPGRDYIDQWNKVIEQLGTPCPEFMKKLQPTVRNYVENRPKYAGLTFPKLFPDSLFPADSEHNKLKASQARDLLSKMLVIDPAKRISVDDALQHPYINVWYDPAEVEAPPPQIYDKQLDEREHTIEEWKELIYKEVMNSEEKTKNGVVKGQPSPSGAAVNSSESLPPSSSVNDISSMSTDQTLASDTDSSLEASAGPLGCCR

Compound: CNCCCN(C)c1nccc(/C(C#N)=C2\Nc3ccccc3S2)n1
- IC50 [1]: 1320 nM

Compound: COC1CCN(c2nccc(/C(C#N)=C3\Nc4ccccc4S3)n2)CC1
- IC50 [1]: 7200 nM

Compound: N#C/C(=C1/Nc2ccccc2S1)c1ccnc(NCCCN)n1
- IC50 [1]: 707 nM

Compound: N#CC(=C1Nc2ccccc2N1)c1nc(Cl)ncc1Br
- IC50 [1]: > 5000 nM

Compound: N#C/C(=C1/Nc2ccccc2S1)c1cccc(Cl)n1
- IC50 [1]: > 5000 nM

Compound: N#C/C(=C1/Nc2ccccc2S1)c1ccnc(NCCc2cccc(Cl)c2)n1
- IC50 [1]: > 5000 nM

Compound: N#C/C(=C1/Nc2ccccc2S1)c1ccnc(NCCN2CCOCC2)n1
- IC50 [1]: 760 nM

Compound: N#C/C(=C1/Nc2ccccc2S1)c1ccnc(NCCN2CCCCC2)n1
- IC50 [1]: 3740 nM

Compound: CN(C)CCNc1nccc(/C(C#N)=C2\Nc3ccccc3S2)n1
- IC50 [1]: 1300 nM

Compound: CNc1nccc(/C(C#N)=C2\Nc3ccccc3S2)n1
- IC50 [1]: 950 nM

Compound: CCCN(CCC)c1nccc(/C(C#N)=C2\Nc3ccccc3S2)n1
- IC50 [1]: > 5000 nM

Compound: CN(C)CCCNc1nccc(/C(C#N)=C2\Nc3ccccc3S2)n1
- IC50 [1]: 1640 nM

Compound: N#C/C(=C1/Nc2ccccc2S1)c1ccnc(NCc2nn[nH]n2)n1
- IC50 [1]: > 5000 nM

Compound: N#C/C(=C1/Nc2ccccc2S1)c1ccnc(NCc2ccccc2)n1
- IC50 [1]: 6500 nM

Compound: N#C/C(=C1/Nc2ccccc2S1)c1ccnc(NCCc2ccc(Cl)c(Cl)c2)n1
- IC50 [1]: > 5000 nM

Compound: Cn1cncc1CCNc1nccc(/C(C#N)=C2\Nc3ccccc3S2)n1
- inhibition at 10 µM (Jurkat): 100%

Compound: N#C/C(=C1/Nc2ccccc2S1)c1ccnc(NCCc2ccc(Br)cc2)n1
- IC50 [1]: > 5000 nM

Compound: Cc1cc(/C(C#N)=C2\Nc3ccccc3S2)nc(Cl)n1
- IC50 [1]: > 5000 nM

Compound: CN1CCN(c2nccc(/C(C#N)=C3\Nc4ccccc4S3)n2)CC1
- IC50 [1]: 6800 nM

Compound: CN1CCN(CCCNc2nccc(/C(C#N)=C3\Nc4ccccc4S3)n2)CC1
- inhibition at 10 µM (Jurkat): 83%

Compound: CCCNc1nccc(/C(C#N)=C2\Nc3ccccc3S2)n1
- IC50 [1]: > 5000 nM

Compound: N#C/C(=C1/Nc2ccccc2S1)c1ccncn1
- IC50 [1]: > 5000 nM

Compound: N#C/C(=C1/Nc2ccccc2S1)c1ccnc(NCCc2cccc(F)c2)n1
- IC50 [1]: 1810 nM

Compound: N#C/C(=C1/Nc2ccccc2S1)c1ccnc(NCCN)n1
- IC50 [1]: 1490 nM

Compound: N#C/C(=C1/Nc2ccccc2S1)c1ccnc(NCCc2ccc(O)cc2)n1
- IC50 [1]: 3500 nM

Compound: COCCNc1nccc(/C(C#N)=C2\Nc3ccccc3S2)n1
- IC50 [1]: 820 nM

Compound: N#C/C(=C1/Nc2ccccc2S1)c1ccnc(NCCc2cccnc2)n1.O=C(O)C(F)(F)F.O=C(O)C(F)(F)F
- IC50 [2]: 10000 nM
- IC50 [3]: > 10000 nM
- IC50 [4]: 10000 nM
- inhibition at 10 µM (Jurkat): 90%
- IC50 [5]: 1200 nM
- IC50 [6]: > 10000 nM
- IC50 [7]: > 10000 nM
- IC50 [8]: > 10000 nM
- IC50 [9]: > 10000 nM
- IC50 [10]: 1100 nM
- ED50 (Mus musculus): 3 mg/kg
- IC50 [11]: > 10000 nM
- IC50 [12]: > 10000 nM
- IC50 [13]: 1400 nM
- IC50 [14]: 10000 nM
- IC50 [15]: > 10000 nM
- bioavailability [16]: 38%
- IC50 [17]: > 10000 nM
- IC50 [18]: > 10000 nM
- IC50 [19]: 220 nM
- IC50 [20]: 4800 nM
- IC50 [21]: > 10000 nM
- IC50 [22]: 150 nM
- IC50 [23]: > 10000 nM
- IC50 [24]: > 10000 nM
- IC50 [25]: 10000 nM
- IC50 [26]: 10000 nM
- IC50 [27]: > 10000 nM

Compound: N#C/C(=C1/Nc2ccccc2S1)c1ccnc(N)n1
- IC50 [1]: 7500 nM

Compound: N#C/C(=C1/Nc2ccccc2S1)c1ccnc(N2CCNCC2)n1
- IC50 [1]: 6600 nM

Compound: Cc1ccc(CCNc2nccc(/C(C#N)=C3\Nc4ccccc4S3)n2)cc1
- IC50 [1]: > 5000 nM

Compound: CN1/C(=C(/C#N)c2ccnc(Cl)n2)Sc2ccccc21
- IC50 [1]: > 5000 nM

Compound: N#C/C(=C1/Nc2ccccc2S1)c1ccnc(N2CCOCC2)n1
- IC50 [1]: 2900 nM

Compound: CN(C)c1nccc(/C(C#N)=C2\Nc3ccccc3S2)n1
- IC50 [1]: 9400 nM

Compound: N#C/C(=C1/Nc2ccccc2S1)c1ccnc(NCCc2ccccc2)n1
- IC50 [1]: > 5000 nM

Compound: N#C/C(=C1/Nc2cc(C(F)(F)F)ccc2S1)c1ccnc(Cl)n1
- IC50 [1]: 993 nM

Compound: N#C/C(=C1/Nc2ccccc2S1)c1ccnc(NCCc2ccc(F)cc2)n1
- inhibition at 10 µM (Jurkat): 0%
- IC50 [1]: > 5000 nM

Compound: CCO/C(O)=C(\c1ccnc(Cl)n1)c1nc2ccccc2s1
- IC50 [1]: > 5000 nM

Compound: CCCN(CCCNc1nccc(/C(C#N)=C2\Nc3ccccc3S2)n1)C(=O)CC
- IC50 [1]: 1340 nM

Compound: COc1ccc(CCNc2nccc(/C(C#N)=C3\Nc4ccccc4S3)n2)cc1
- IC50 [1]: 3080 nM

Second part, led by results:

- IC50 [1]: 80 nM
Compound: N#C/C(=C1/Nc2ccccc2S1)c1ccnc(NCCc2ccc(N)cc2)n1
- inhibition at 10 µM (Jurkat): 80%

- IC50 [1]: 41 nM
Compound: N#C/C(=C1/Nc2ccccc2S1)c1ccnc(NCCc2ccc(S(N)(=O)=O)cc2)n1

- IC50 [1]: 458 nM
Compound: N#C/C(=C1/Nc2ccccc2S1)c1ccnc(NCCn2ccc3ccccc32)n1

- IC50 [1]: 600 nM
Compound: N#C/C(=C1/Nc2ccccc2S1)c1ccnc(NCCc2ccc([N+](=O)[O-])cc2)n1

- IC50 [1]: 350 nM
Compound: N#C/C(=C1/Nc2ccccc2S1)c1cc(Br)nc(Cl)n1

- IC50 [1]: 65 nM
Compound: Cn1cnc(CCNc2nccc(/C(C#N)=C3\Nc4ccccc4S3)n2)c1

- IC50 [1]: 340 nM
Compound: N#C/C(=C1/Nc2ccccc2S1)c1ccnc(NCc2ccncc2)n1

- IC50 [1]: 397 nM
Compound: N#C/C(=C1/Nc2ccccc2S1)c1ccnc(NCCn2cncn2)n1

- IC50 [1]: 337 nM
Compound: N#C/C(=C1/Nc2ccccc2S1)c1ccnc(NCc2cccnc2)n1
- inhibition at 10 µM (Jurkat): 95%

- IC50 [1]: 250 nM
Compound: N#C/C(=C1/Nc2ccccc2S1)c1ccnc(Cl)n1
- inhibition at 10 µM (Jurkat): 90%

- IC50 [1]: 407 nM
Compound: N#C/C(=C1/Nc2ccccc2S1)c1ccnc(NCCCN2CCOCC2)n1

- IC50 [1]: 660 nM
Compound: N#C/C(=C1/Nc2ccccc2S1)c1ccnc(NCCCO)n1

- IC50 [1]: 250 nM
Compound: N#C/C(=C1/Nc2ccccc2S1)c1ccnc(NCCc2ccccn2)n1
- inhibition at 10 µM (Jurkat): 60%

- IC50 [1]: 273 nM
Compound: N#C/C(=C1/Nc2ccccc2S1)c1ccnc(NCCc2ccccc2F)n1
- inhibition at 10 µM (Jurkat): 90%

- IC50 [1]: 500 nM
Compound: N#C/C(=C1/Nc2ccccc2S1)c1ccnc(NN)n1

- IC50 [1]: 650 nM
Compound: N#C/C(=C1/Nc2ccccc2S1)c1ccnc(NCc2ccccn2)n1

- IC50 [1]: 510 nM
Compound: N#C/C(=C1/Nc2ccccc2S1)c1ccnc(NCCO)n1

- IC50 [1]: 147 nM
Compound: N#C/C(=C1/Nc2ccccc2S1)c1ccnc(NCCCn2ccnc2)n1
- inhibition at 10 µM (Jurkat): 31%

- IC50 [1]: 80 nM
Compound: N#C/C(=C1/Nc2ccccc2S1)c1ccnc(NCCc2c[nH]cn2)n1
- inhibition at 10 µM (Jurkat): 80%

- IC50 [1]: 583 nM
Compound: N#C/C(=C1/Nc2ccccc2S1)c1ccnc(NCCCn2cccn2)n1
